The structures appear in SMILES notation. Active and inactive are the calls of the source. The rule behind the calls is not given here.

Experiment [1] has as its system B16-F10. The experiment can be described thus: Induction of melanin synthesis in mouse B16F10 cells at 50 uM after 48 hrs by spectrophotometric analysis relative to control. The experiment is classed as functional. Summed up:
(§1)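 B16F10 cells in DMEM with 10% heat-inactivated FBS, penicillin/streptomycin, 37 °C, 5% CO2; 5 × 10^5 cells per well, allowed 24 h, then fresh medium with compound for 48 h. Cells washed in cold PBS, lysed in RIPA on ice 40 min, spun 10,000g 20 min; pellet dissolved in 1 M NaOH, 60 °C 2 h, A405, normalised to protein. Three experiments in duplicate.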

The subject of experiment [2] is B16-F10. Put plainly: Induction of melanin synthesis in mouse B16F10 cells at 50 uM after 48 hrs by spectrophotometric analysis relative to 8-MOP. The experiment is classed as functional. The essentials: as §1

Turning to `O=c1ccc2ccc3occc3c2o1`, in experiment [1], the result was Active.

As to `Cc1ccccc1/N=C/c1cc(=O)oc2cc3oc4ccccc4c3cc12`, the “fold change (FC)” value in experiment [2] is 3. The Activity in experiment [1] stood at 350.5%.

Consider `Cc1oc2ccc3c(C)cc(=O)oc3c2c1C`, for which the outcome in experiment [1] was Active.

Take `Cc1cc(=O)oc2c1ccc1occc12`: in experiment [1], the result was Active.

On to `Cc1coc2cc3oc(=O)ccc3cc12`, for which, in experiment [1], the outcome was Active.

On to `Cc1oc2ccc3ccc(=O)oc3c2c1C`, for which the result in experiment [1] was Active.

On to `O=Cc1cc(=O)oc2cc3oc4ccccc4c3cc12`, for which the outcome in experiment [1] was Active.

With `O=c1ccc2cc3c(-c4ccccc4)coc3cc2o1`, the outcome in experiment [1] was Active.

In the case of `Cc1oc2cc3oc(=O)ccc3cc2c1C`, the result in experiment [1] was Active.

Take `O=c1ccc2cc3c4c(oc3cc2o1)CCCC4`: the outcome in experiment [1] was Active.

On to `Cc1cc(=O)oc2cc3oc4c(c3cc12)CCCC4`, for which, in experiment [1], the result was Active.

With `Cc1coc2ccc3ccc(=O)oc3c12`, the result in experiment [1] was Active.

With `Cc1cc(=O)oc2cc3occ(-c4ccccc4)c3cc12`, in experiment [1], the outcome was Active.

Consider `Cc1oc2cc3oc(=O)cc(C)c3cc2c1C`, for which, in experiment [1], the result was Active.

In the case of `O=c1cc(CO)c2cc3c(cc2o1)oc1ccccc13`, in experiment [1], the result was Active.

With `Cc1cc(=O)oc2c1ccc1occ(C)c12`, the outcome in experiment [1] was Active.

For the molecule `O=c1ccc2cc3ccoc3cc2o1`, the outcome in experiment [1] was Active.

As for `Cc1ccc(C(=O)OCc2cc(=O)oc3cc4oc5ccccc5c4cc23)cc1`, in experiment [2], the “fold change (FC)” value stood at 3. The same molecule displayed an Activity in experiment [1] of 313.1%.

For the molecule `Cc1coc2cc3oc(=O)cc(C)c3cc12`, in experiment [1], the result was Active.

In experiment [1], `COc1c2occc2cc2ccc(=O)oc12` [METHOXSALEN] returned an Activity of 114.5%.

With `O=c1ccc2ccc3oc4c(c3c2o1)CCCC4`, the result in experiment [1] was Active.
